High-throughput results deposited in PubChem by several laboratories.
In the library only some 2.7% were active in any assay of this set; here they are far more common.
NadD block: inhibitors of Staphylococcus aureus NadD; inhibition, % at 20 µM; purified NadD enzyme, colorimetric absorbance read-out; hit rate 0.78% among 360,000; AID 602399; in the data active = inhibition above about 26%
TPT1 inh: C. albicans TPT1 enzyme inhibition. recombinant caTPT1, FP RNA substrate dephosphorylation. inhibition, % at 5 µM. hit rate 0.81% among 300,000. AID 1962;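 active = inhibition above the mean of all tested compounds plus 3 SD, set per screening campaign, cut at about 24% in these data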;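 note: plate controls were DMSO alone for no effect and ferristatin control at 100 nM for full effect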
HNF4A DNA FP: change in binding of human HNF4 alpha to DNA | hit rate 0.3% among 360,000 | P41235 | HNF4a-FITC DNA binding, fluorescence polarization, 1 h | activity change, % at 10 µM; in the data active = activity change above about 30%, passing the limit was not always enough
CSN inh: CSN deneddylation inhibition. Q92905. Purified CSN, SCF-Nedd8-OG deneddylation, fluorescence polarization. inhibition, % at 12.5 µM. hit rate 0.38% among 360,000. AID 651999;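 active = pattern-corrected inhibition above about 35%, with an unprinted fluorescence ratio check between 0.5 and 1.5, limit read from the data, passing the limit was not always enough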;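 note: 0% = enzyme with substrate and 100% = substrate without enzyme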
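test system = HEK293T-derived human Csn5 enzyme | amount = 0.24 nM Csn5 enzyme, final concentration | medium = Tris/NaCl/DTT buffer, pH 7.5 | schedule = 90 min reaction at room temperature | signal = FP | evaluation = inhibition of Csn5 cleavage, % | compound dosing = single dose of 12.5 µM compound with 0.25% DMSO | probe or stimulus = 10 nM SCFSkp2-Nedd8OG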
PP1 counter: blocks human PP1-alpha phosphatase, a PP5 counter-screen; purified PP1alpha, OMFP fluorescence; inhibition, % at 6.7 µM; P62136; hit rate 0.9% among 320,000;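 active = inhibition above the mean inhibition of all tested compounds plus 3 SD, computed separately for each screening campaign, cut at about 15% in these data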
Rpn11 block: inhibitors of human proteasome Rpn11 | AID 588493 | inhibition, % at 20 µM | O00487 | human 26S proteasome, Ub4-pepOG fluorescence polarization; 20S core pre-blocked with epoxomicin | hit rate 0.59% among 360,000;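 active = inhibition at 20 µM, scaled to each plate's controls, above about 33%, limit read from the data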
Target sequence (O00487 whole entry, looked up): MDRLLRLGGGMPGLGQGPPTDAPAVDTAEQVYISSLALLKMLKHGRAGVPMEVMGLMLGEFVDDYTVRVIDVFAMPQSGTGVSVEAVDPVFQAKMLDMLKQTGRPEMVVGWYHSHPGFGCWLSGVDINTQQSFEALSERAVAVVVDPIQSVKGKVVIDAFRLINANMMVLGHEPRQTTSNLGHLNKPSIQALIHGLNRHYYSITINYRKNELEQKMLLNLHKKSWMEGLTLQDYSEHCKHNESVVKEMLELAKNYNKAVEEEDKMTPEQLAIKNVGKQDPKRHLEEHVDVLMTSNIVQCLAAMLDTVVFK
PP1 inh confirm: confirmation of human PP1 phosphatase inhibitors. shares compounds with PP1 counter. purified PP1alpha, OMFP substrate fluorescence. hit rate 52% among 1,900. inhibition, % at 6.7 µM. AID 2358;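 active = mean PP1 inhibition above a set limit taken from the earlier primary screen, cut at about 15% in these data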
PP5 counter: counter-screen for PP1 inhibitors: human PP5 phosphatase inhibition; AID 2360; hit rate 4% among 1,900; shares compounds with PP1 counter; purified PP5c, OMFP fluorescence; inhibition, % at 6.7 µM;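 active = mean PP5 inhibition over triplicate wells above about 9.5% taken from the earlier PP1 screen, limit read from the data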
* = called active by the depositor; nt = no result shown.

SMILES	NadD block	TPT1 inh	HNF4A DNA FP	CSN inh	PP1 counter	Rpn11 block	PP1 inh confirm	PP5 counter
COc1cccc(CN2C(=O)C3CCCN3c3ccc(S(=O)(=O)N4CCOCC4)cc32)c1 (centres undefined)	nt	12	nt	nt	26*	nt	25*	0
COc1ccc(OC)c(C2C(C(=O)c3ccc(C)o3)=C(O)C(=O)N2c2cc(C)on2)c1 (centres undefined)	0	-1	-3	1	1	-4	nt	nt
CC(=O)Nc1cc(-c2cccc(C(=O)NCCO)c2)cn2c(-c3cccc(C(F)(F)F)c3)cnc12	-1	nt	-2	7	nt	8	nt	nt
CC(NC(=O)COc1ccc(S(=O)(=O)N2CCOCC2)cc1)c1ccccc1 (centres undefined)	1	nt	-2	-2	-1	-4	nt	nt
Cc1cccc(C)c1Nc1n[nH]c(=S)s1	17	nt	4	5	nt	4	nt	nt
CC(=NNC(=O)CSc1nc2ccccc2o1)c1ccco1	-3	nt	3	6	nt	4	nt	nt
CC(=O)Nc1ccc(-c2ccnc3c2CC(C(=O)NCc2cccc(Cl)c2)O3)cc1 (centres undefined)	-2	nt	-8	2	nt	-4	nt	nt
CC(C)(C)C(=O)N1N=C(c2ccc(NS(C)(=O)=O)cc2)CC1c1cccs1 (centres undefined)	-8	0	7	3	23*	10	-1	-2
O=C(O)c1ccc(-c2nnc(-c3ccccc3)o2)cc1	2	-4	0	-3	-4	2	nt	nt
Fc1cccc(Cl)c1CSc1ccc(-c2cccnc2)nn1	1	-2	2	1	58*	2	-1	-1
O=c1c(-c2c(O)cc(O)c3c(=O)cc(-c4ccc(O)cc4)oc23)c(-c2ccc(O)cc2)oc2cc(O)cc(O)c12	30	4	-24	31	32*	-4	16*	-2
CCCCCCCCC/C(=N\O)c1ccccn1	-5	-1	1	7	32*	1	28*	-5
COc1cc(Cc2ccc(N)c(OC)c2)ccc1N	2	1	5	-1	2	-2	nt	nt
COc1ccc(C(C)(O)c2nc(-c3csc4ccccc34)cs2)cc1 (centres undefined)	-5	nt	3	4	nt	-5	nt	nt
COc1ccc(OC)c(NC(=O)Nc2nc(C(C)N)cs2)c1 (centres undefined)	-3	nt	3	0	nt	-3	nt	nt
O=C(Cc1csc(NC(=O)Nc2cccc(Cl)c2)n1)NC1CCCC1	-1	0	2	-2	36*	3	42*	-1
Cc1cccc(N=Nc2ccc(O)c3ncccc23)c1	22	-3	-2	-5	29*	24	29*	-1
Cc1cc(C)n(-c2nc(Nc3ccccc3C)nc(-n3nc(C)cc3C)n2)n1	nt	-3	nt	nt	36*	nt	38*	-2
CCOc1ccc(C2C(C(C)=O)=C(O)C(=O)N2CCc2c[nH]c3ccccc23)cc1 (centres undefined)	17	0	2	3	22*	4	29*	-1
O=C(COc1ccccc1Cl)Nc1ccc(N2CCCC2)cc1	-7	5	2	5	28*	5	-2	-4
O=c1c2ccccc2nc2n1CCC2	12	-2	7	2	52*	-4	48*	1
CC1(c2ccccc2)CC(C)(C)N2C(=O)C(=O)c3cccc1c32 (centres undefined)	-2	-1	-1	2	24*	-5	18*	-2
CC1(C(=O)NS(=O)(=O)c2ccc(F)cc2F)CCN1C(=O)Cc1ccc(-c2ccccc2)cc1 (centres undefined)	6	nt	3	0	nt	-2	nt	nt
O=C1c2ccccc2S(=O)(=O)c2cc(C(=O)N3CCN(c4ccccc4)CC3)ccc21	-9	-1	-2	0	5	2	nt	nt
CC(=O)NN1C(=O)/C(=C\c2ccccc2)SC1=S	-3	2	-3	4	-4	0	nt	nt
SMILES	NadD block	TPT1 inh	HNF4A DNA FP	CSN inh	PP1 counter	Rpn11 block	PP1 inh confirm	PP5 counter
CC1(C(=O)NS(=O)(=O)C2CC2)CCN(C(=O)c2ccccc2F)C1 (centres undefined)	0	nt	-1	-2	nt	1	nt	nt
CCCCCCN(C(=O)CCCCCN1C(=O)NC(c2ccc(-c3ccccc3)cc2)C(C(=O)OCc2ccccc2)=C1C)C(C)C(=O)NCCCC (centres undefined)	nt	-2	nt	nt	25*	nt	23*	4
O=c1[nH]c(CN2CCN(Cc3ccccc3)CC2)nc2scc(-c3ccccc3)c12	4	5	2	6	3	13	nt	nt
c1ccc(-[n+]2nc(Nc3cccc4ccccc34)sc2-c2c3ccccc3cc3ccccc23)cc1	42*	0	2	-1	31*	-15	30*	1
[S-]c1nnc(-c2ccc(Br)cc2)n1-c1ccccc1.[Zn+2]	-2	-5	5	-1	20*	-20	24*	-5
COc1ccc(S(=O)(=O)N2CCCC2CNC(=O)C(=O)NCc2ccccc2)cc1 (centres undefined)	-6	0	3	-6	33*	0	-5	-5
O=c1[nH]c(CSc2nnc(Nc3ccccc3)s2)nc2ccccc12	3	-1	-2	6	28*	1	18*	-3
O=C(COC(=O)c1c2c(nc3ccccc13)/C(=C/c1cccc([N+](=O)[O-])c1)CCC2)NC1CCS(=O)(=O)C1 (centres undefined)	-1	0	1	-11	0	-1	nt	nt
CC(C)C[C@H](NC(=O)c1nc[nH]c1C(=O)NCCCCCNC(=O)OC(C)(C)C)C(=O)OC(C)(C)C	5	-5	-1	1	16*	-1	6	5
CCOC(=O)c1c(-c2ccccc2)csc1NC(=O)C1CCCO1 (centres undefined)	-2	2	-3	5	-8	-10	nt	nt
CCOc1ncccc1C(=O)OCC(=O)Nc1ccc(-c2nc3ccc(C)cc3s2)cc1	-6	0	5	-12	19*	13	29*	0
Oc1ccc(Nc2nc(N3CCCC3)c3ccccc3n2)cc1	-18	-3	-4	3	7	-10	nt	nt
N#Cc1c(-c2ccc(Cl)cc2)cc(-c2cccs2)nc1SCC(=O)O	16	-1	2	18	47*	14	49*	-5
